# Source: PubChem (several laboratories)
# Only a selection was taken, and hits are over-represented in it overall.
# Lmaj promast – Leishmania major promastigote growth inhibition, primary screen; inhibition, % at 10 µM; 9% of 200,000 active; Leishmania major promastigotes, resazurin fluorescence viability;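 further: promastigotes grown with compound for 44 hours at 28 °C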
# Diaphorase inh – diaphorase inhibitors and chemical oxidizers, primary screen, counter-screen for diaphorase-coupled primary assays, biochemical, uHTS, resorufin fluorescence | AID 1217, 2008 | diaphorase resazurin-to-resorufin fluorescence, NADH, 16 min; bacterial (C. kluyveri) enzyme, not human | 0.69% of 190,000 active | inhibition, % at 20 µM;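 active means primary screen inhibition at 20 µM above a set limit, cut at about 50% in these data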;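 further: plate controls were DMSO with full reaction for no effect and wells lacking NADH for full effect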
#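 material = Clostridium kluyveri diaphorase enzyme | amount = 0.14 U/mL diaphorase, enzyme working solution | schedule = incubation 16 min, room temperature | detection = fluorescence of resorufin formed from resazurin, Ex 544/Em 590 nm | benchmarks = positive control minus NADH, DMSO neutral control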
# G6PDH CS – L. mesenteroides G6PDH inhibitors, counter-screen for G6PDH-coupled screening assays, biochemical, Leuconostoc mesenteroides enzyme | glucose-6-phosphate dehydrogenase [Leuconostoc mesenteroides] | Purified L. mesenteroides G6PDH, diaphorase/resazurin coupled fluorescence, 45 min | inhibition, % at 5 µM | 0.12% of 200,000 active | AID 1020, 2008
# Redox H2O2 prof – compounds producing H2O2 with reducing agent – biochemical, NIH compound library profiling, artefact control for MLSCN library redox annotation, primary screen; DTT-dependent redox cycling H2O2, phenol red/HRP absorbance; 100% = 100 µM peroxide control, 0% = buffer; activation, % at 10 µM; 0.03% of 200,000 active; AID 878, 2007;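 active means activation of at least 50% relative to the plate's high and low controls in the primary single-dose screen; inactive means activation below 50%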;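 further: compound incubated with DTT at 0.8 mM final as the reducing agent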
# PfG6PD inh – PfG6PD enzyme inhibitors, primary screen, biochemical, fluorescence intensity, uHTS. glucose-6-phosphate dehydrogenase-6-phosphogluconolactonase (Plasmodium falciparum 3D7). PfGluPho enzyme, NADPH resazurin-diaphorase fluorescence. inhibition, % at 20 µM. 0.78% of 350,000 active;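 active means inhibition reaching at least a set limit at 20 µM in the primary screen, cut at about 59% in these data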;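 further: 0% = DMSO wells with substrate and 100% = DMSO wells lacking glucose-6-phosphate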
# Diaph act CS – compounds boosting diaphorase resazurin reduction – biochemical, uHTS, resorufin fluorescence, counter-screen for diaphorase-coupled primary assays, primary screen. Diaphorase/resazurin coupled assay, 16 min; active compounds read high; 1 = vehicle wells, 0 = NADH-free wells. activation factor at 20 µM. 0.005% of 190,000 active. AID 1229, 2008;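 active means diaphorase activity raised at least twofold by the compound at 20 µM; inactive means activation factor below 2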
#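 Assay system: bacterial diaphorase enzyme (C. kluyveri) / Input: enzyme 0.07 U/mL final / Medium: 50 mM HEPES pH 7.4 with 4.542 mM MgCl2, 0.005% Tween 20 / Doses: single compound dose of 20 µM, 1% DMSO final / Incubation: 16 min enzyme reaction, ambient temperature / Signal: fluorescence, excitation 544 nm and emission 590 nm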
# Active calls of the source: *; x = no result given. Unless noted, no stated cut-off is given here; in the data, active means inhibition above about 50%; inactive means the rest.
SMILES,Lmaj promast,Diaphorase inh,G6PDH CS,Redox H2O2 prof,PfG6PD inh,Diaph act CS
CC(C)(C)C1CCC(=O)N(CCC#N)CC1 (stereo not drawn),x,x,x,x,6,x
COc1ccc(S(=O)(=O)N2CCCCCC2)cc1NC(=O)c1c2c(nc3ccccc13)CCN(Cc1ccccc1)C2,54*,19,5,0,2,0.8
COc1ccc(C(=O)C(CCCCC(CN(C)C)C(=O)c2ccc(OC)cc2)CN(C)C)cc1 (stereo not drawn),100*,5,8,-5,0,1
COc1ccc(C(=O)Nc2nnc(C3=COCCO3)o2)cc1,x,x,x,x,-5,x
CCCC(=O)Nc1nc2ccc(OC)cc2s1,1,3,5,1,6,1
OC(CNCCNc1ncccc1C(F)(F)F)Cn1ccc2ccccc21 (stereo not drawn),x,x,x,x,22,x
CCNC(=O)/C=C1\NC(C)(C)Cc2c1ccc1ccccc21,100*,10,2,0,5,0.9
CCOc1ccc(CN2CCN(C3CCSCC3)CC2CCO)cc1 (stereo not drawn),73*,8,4,-1,-15,0.9
Cc1[nH]c2ccccc2c1/C=N/Nc1nc(N2CCCCC2)nc(N2CCCCC2)n1,77*,21,9,0,-8,0.8
COC(=O)C[C@H]1c2cc(C(F)(F)F)ccc2S(=O)(=O)N1Cc1ccc(OC)cc1,x,x,x,x,9,x
O=C(Nc1ccc(N2CCOCC2)c(Cl)c1)C1CCCCC1,-1,-1,2,2,41,1
COCCn1c(SC(C)C(=O)NCC2CCCO2)nc2sc3c(c2c1=O)CCC3 (stereo not drawn),x,x,x,x,13,x
C=CCn1c(SCC(=O)Nc2ncc(Cc3cc(C(F)(F)F)ccc3Cl)s2)nnc1-c1ccncc1,-6,12,8,-1,-29,0.9
CC(C)(C)NC(=O)CN(Cc1cccs1)C(=O)C1COc2ccccc2O1 (stereo not drawn),7,6,5,2,-9,0.9
CCC1CC2CC(NC(C)=O)C1C2 (stereo not drawn),-3,16,-1,-3,1,0.8
Cc1ccc(/C=C/C(=O)OCC(=O)N(C)c2c(N)n(Cc3ccccc3)c(=O)[nH]c2=O)o1,x,x,x,x,38,x
Cc1ccccc1-n1nc2c(c1NC(=O)C1CC1)CS(=O)(=O)C2,x,x,x,x,7,x
Cc1nc([N+](=O)[O-])c(Br)n1CC(=O)c1cccc([N+](=O)[O-])c1,86*,21,7,4,15,0.8
COc1ccc(N=C2SC(CC(=O)Nc3ccccc3)C(=O)N2CCc2ccccn2)cc1 (stereo not drawn),60*,11,0,0,5,0.9
CC(=O)c1ccc(NC(=S)Nc2cccc(S(=O)(=O)Nc3c(C)n(C)n(-c4ccccc4)c3=O)c2)cc1,-8,8,-4,-3,12,0.9
O=C(NCCC1=CCCCC1)c1ccc2c(c1)N(Cc1ccccc1)C(=O)CS2,33,4,11,0,11,1
Cc1cc(C(=O)N/N=C/c2cc(Br)cc(Br)c2OC(=O)c2cccc(F)c2)n[nH]1,98*,-4,0,-1,29,1
O=S(=O)(Nc1ccc(Cl)cn1)c1ccc(F)cc1,x,x,x,x,-10,x
COc1cc2c(cc1OC)CN(C(=O)c1ccc(S(=O)(=O)N(C)c3ccccc3)cc1)CC2,99*,0,8,-1,-14,1
CCn1c(N2CCN(S(=O)(=O)c3ccccc3C(F)(F)F)CC2)nc2ccccc21,74*,32,4,-1,12,0.7
SMILES,Lmaj promast,Diaphorase inh,G6PDH CS,Redox H2O2 prof,PfG6PD inh,Diaph act CS
O=C(CCN1CCC(c2ccccc2)C1)c1cccs1 (stereo not drawn),72*,2,-3,3,8,1
O=C(CCCn1c(=O)[nH]c2ccccc2c1=O)NCCSCc1ccccc1,1,9,2,-1,-9,0.9
CCN1CCN(c2ccc(S(=O)(=O)N3CCCCC3)cc2NC(=O)CC(C)c2ccccc2)CC1 (stereo not drawn),x,x,x,x,0,x
CC(/C=N/n1c(-c2ccco2)n[nH]c1=S)=C\c1ccccc1,-10,50*,-11,0,1,0.5
COc1ccc(OC)c(C(=O)c2ccc(C(=O)Nc3cccc4ccccc34)cc2)c1,55*,8,-2,0,-15,0.9
COc1ccc(N2C(=O)C(CN3CCN(C)CC3)C2c2ccccc2)cc1 (stereo not drawn),95*,9,19,0,-6,0.9
CN(C)c1ccc(/C=C/c2cc[n+]([O-])cc2)cc1,-4,7,6,2,x,0.9
CCN(CC)CCCNC(=O)c1ccc(N2CCCCC2)c(NS(=O)(=O)c2ccc(C)cc2)c1,99*,8,5,0,-5,0.9
CCOc1ccc(C(=O)Nc2nc3ccccc3[nH]2)cc1OCC,52*,-2,1,0,-8,1
CN(C(=O)c1cccc(NC(=O)Cc2ccc(NC(=O)C3CCN(S(=O)(=O)c4cccc([N+](=O)[O-])c4)CC3)cc2)c1)C1CCCCC1,x,x,x,x,3,x
COc1ccc(-c2cc(-c3nnc(COC(=O)c4ccc(O)cc4)o3)c3ccccc3n2)cc1OC,59*,24,2,0,13,0.8
O=C(NC1CCCC1)C(c1cccnc1)N(Cc1ccccc1)C(=O)c1csnn1 (stereo not drawn),x,x,x,x,-8,x
COc1ccccc1NC(=O)CSc1nc(=O)n(Cc2ccncc2)c2c1CCCC2,x,x,x,x,-1,x
CCN1CCN(c2cc(C)c3cc(NC(=O)c4ccccc4F)ccc3n2)CC1,51*,-36,1,-1,x,1.4
COc1ccc(OC)c(Nc2nc(-c3sc(C)nc3C)cs2)c1,21,20,2,0,31,0.8
O=C(c1cccs1)N1CCN(Cc2ccccc2[N+](=O)[O-])CC1,76*,22,2,0,-6,0.8
COc1ccc(/C=C/C(=O)N2CCCc3ccccc32)cc1,60*,6,6,0,20,0.9
CN(C(=O)c1cc2n(n1)C(C(F)(F)F)CC(c1ccco1)N2)c1ccc(OC(F)(F)F)cc1 (stereo not drawn),6,-8,-4,0,5,1.1
COc1ccc(-c2[nH]c(-c3ccc(F)cc3)nc2SCC(=O)NC2CCCC2)cc1,77*,19,24,0,12,0.8
CN(c1ccccc1)S(=O)(=O)c1ccc(C(=O)Nc2nnc(C3CC3)o2)cc1,98*,6,5,0,-1,0.9
COc1ccc(-c2nc(=S)c3c([nH]2)Oc2ccc(C)cc2C3)cc1O,97*,2,-6,0,-2,1
CC(=O)Nc1ccc(N2CC(C)(C)C2=O)cc1,-9,4,5,0,-16,1
